Measured values: ChEMBL document CHEMBL4689842, “EUbOPEN Chemogenomics Library wave 1” (2021)

How the values were obtained:
Type in all cases: toxicity, cell-based
[1] = system: HEK-293T; test: Incucyte cell viability with HEK293T; conditions: human, 10 µM, compound concentration 10 uM; note: filed as whole numbers so only -1 and 0 and 1 occur
[2] = system: Fibroblast; test: Multiplex assay against human fibroblast
Summary of the method: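 Cells stained live at seeding with Hoechst33342, BioTracker Green Microtubule Cytoskeleton Dye, MitoTracker Red and Annexin V Alexa Fluor 680 were imaged on a CQ1 microscope at 37°C and 5% CO2 after compound addition. Their classification by CellPathfinder machine-learning gating ran from Hoechst high-intensity objects versus normal cells, to healthy, pyknosed or fragmented nuclei among normal cells, to mitotic or apoptotic among pyknosed cells. Tubulin, mitochondrial-mass and membrane-permeability phenotypes are per cents of healthy-nucleus cells.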

[3] = system: U2OS; test: Incucyte cell viability with U2OS; conditions: human, 10 µM, compound concentration 10 uM; note: filed as whole numbers so only -1 and 0 and 1 occur
[4] = system: Fibroblast; test: Incucyte cell viability with human fibroblast; conditions: 10 µM, compound concentration 10 uM; note: filed as whole numbers so only -1 and 0 and 1 occur
[5] = 6 h, replicate number 1, timepoint 6 hours
[6] = 12 h, replicate number 1, timepoint 12 hours
[7] = 18 h, replicate number 1, timepoint 18 hours
[8] = 24 h, replicate number 1, timepoint 24 hours
[9] = 12 h, 1 µM, compound concentration 1 uM, replicate 1
[10] = 12 h, 1 µM, compound concentration 1 uM, replicate 2
[11] = 12 h, 10 µM, compound concentration 10 uM, replicate 1
[12] = 12 h, 10 µM, compound concentration 10 uM, replicate 2
[13] = 24 h, 1 µM, compound concentration 1 uM, replicate 1
[14] = 24 h, 1 µM, compound concentration 1 uM, replicate 2
[15] = 24 h, 10 µM, compound concentration 10 uM, replicate 1
[16] = 24 h, 10 µM, compound concentration 10 uM, replicate 2
[17] = 0 h, replicate number 1, timepoint 0 hours
[18] = 0 h, replicate number 2, timepoint 0 hours

CN(C)C/C=C/C(=O)Nc1cc2c(Nc3ccc(F)c(Cl)c3)ncnc2cc1O[C@H]1CCOC1.O=C(O)/C=C\C(=O)O.O=C(O)/C=C\C(=O)O [AFATINIB DIMALEATE]
Growth Rate [1, 5]: 0 | Growth Rate [1, 6]: 0 | Growth Rate [1, 7]: 0 | Growth Rate [1, 8]: 0 | Population Apoptotic (%) [2, 9]: 66% | Population Fragmented Nuclei (%) [2, 9]: 30% | Population Healthy Nuclei (%) [2, 9]: 53% | Population Hoechst High Intensity Objects (%) [2, 9]: 13% | Population Membrane Permeable-Phenotype (%) [2, 9]: 13% | Population Mitochondria Different-Phenotype (%) [2, 9]: 3% | Population Mitotic Cells (%) [2, 9]: 33% | Population Normal (%) [2, 9]: 86% | Population Pyknosed Nuclei (%) [2, 9]: 16% | Population Tubulin-Different-Phenotype (%) [2, 9]: 10% | Total Cell Count [2, 9]: 234 | Population Apoptotic (%) [2, 10]: 45% | Population Fragmented Nuclei (%) [2, 10]: 60% | Population Healthy Nuclei (%) [2, 10]: 21% | Population Hoechst High Intensity Objects (%) [2, 10]: 38% | Population Membrane Permeable-Phenotype (%) [2, 10]: 7% | Population Mitochondria Different-Phenotype (%) [2, 10]: 30% | Population Mitotic Cells (%) [2, 10]: 54% | Population Normal (%) [2, 10]: 61% | Population Pyknosed Nuclei (%) [2, 10]: 18% | Population Tubulin-Different-Phenotype (%) [2, 10]: 15% | Total Cell Count [2, 10]: 99 | Population Apoptotic (%) [2, 11]: 58% | Population Fragmented Nuclei (%) [2, 11]: 27% | Population Healthy Nuclei (%) [2, 11]: 50% | Population Hoechst High Intensity Objects (%) [2, 11]: 24% | Population Membrane Permeable-Phenotype (%) [2, 11]: 18% | Population Mitochondria Different-Phenotype (%) [2, 11]: 12% | Population Mitotic Cells (%) [2, 11]: 41% | Population Normal (%) [2, 11]: 75% | Population Pyknosed Nuclei (%) [2, 11]: 22% | Population Tubulin-Different-Phenotype (%) [2, 11]: 68% | Total Cell Count [2, 11]: 247 | Population Apoptotic (%) [2, 12]: 22% | Population Fragmented Nuclei (%) [2, 12]: 33% | Population Healthy Nuclei (%) [2, 12]: 52% | Population Hoechst High Intensity Objects (%) [2, 12]: 34% | Population Membrane Permeable-Phenotype (%) [2, 12]: 16% | Population Mitochondria Different-Phenotype (%) [2, 12]: 13% | Population Mitotic Cells (%) [2, 12]: 77% | Population Normal (%) [2, 12]: 65% | Population Pyknosed Nuclei (%) [2, 12]: 13% | Population Tubulin-Different-Phenotype (%) [2, 12]: 91% | Total Cell Count [2, 12]: 104 | Population Apoptotic (%) [2, 13]: 72% | Population Fragmented Nuclei (%) [2, 13]: 35% | Population Healthy Nuclei (%) [2, 13]: 53% | Population Hoechst High Intensity Objects (%) [2, 13]: 18% | Population Membrane Permeable-Phenotype (%) [2, 13]: 5% | Population Mitochondria Different-Phenotype (%) [2, 13]: 7% | Population Mitotic Cells (%) [2, 13]: 27% | Population Normal (%) [2, 13]: 81% | Population Pyknosed Nuclei (%) [2, 13]: 10% | Population Tubulin-Different-Phenotype (%) [2, 13]: 13% | Total Cell Count [2, 13]: 247 | Population Apoptotic (%) [2, 14]: 50% | Population Fragmented Nuclei (%) [2, 14]: 54% | Population Healthy Nuclei (%) [2, 14]: 28% | Population Hoechst High Intensity Objects (%) [2, 14]: 34% | Population Membrane Permeable-Phenotype (%) [2, 14]: 0% | Population Mitochondria Different-Phenotype (%) [2, 14]: 6% | Population Mitotic Cells (%) [2, 14]: 50% | Population Normal (%) [2, 14]: 65% | Population Pyknosed Nuclei (%) [2, 14]: 17% | Population Tubulin-Different-Phenotype (%) [2, 14]: 12% | Total Cell Count [2, 14]: 87 | Population Apoptotic (%) [2, 15]: 57% | Population Fragmented Nuclei (%) [2, 15]: 29% | Population Healthy Nuclei (%) [2, 15]: 54% | Population Hoechst High Intensity Objects (%) [2, 15]: 38% | Population Membrane Permeable-Phenotype (%) [2, 15]: 19% | Population Mitochondria Different-Phenotype (%) [2, 15]: 21% | Population Mitotic Cells (%) [2, 15]: 42% | Population Normal (%) [2, 15]: 61% | Population Pyknosed Nuclei (%) [2, 15]: 15% | Population Tubulin-Different-Phenotype (%) [2, 15]: 61% | Population Apoptotic (%) [2, 16]: 66% | Population Fragmented Nuclei (%) [2, 16]: 49% | Population Healthy Nuclei (%) [2, 16]: 36% | Population Hoechst High Intensity Objects (%) [2, 16]: 35% | Population Membrane Permeable-Phenotype (%) [2, 16]: 34% | Population Mitochondria Different-Phenotype (%) [2, 16]: 26% | Population Mitotic Cells (%) [2, 16]: 33% | Population Normal (%) [2, 16]: 64% | Population Pyknosed Nuclei (%) [2, 16]: 14% | Population Tubulin-Different-Phenotype (%) [2, 16]: 82% | Total Cell Count [2, 16]: 98 | Growth Rate [3, 17]: 0 | Growth Rate [3, 18]: 1 | Growth Rate [3, 5]: 0 | Growth Rate [3, 6]: 0 | Growth Rate [3, 7]: 0 | Growth Rate [3, 8]: 0 | Growth Rate [4, 17]: 0 | Growth Rate [4, 18]: 1 | Growth Rate [4, 5]: 0 | Growth Rate [4, 6]: 0 | Growth Rate [4, 7]: 0 | Growth Rate [4, 8]: 0
